{"source": "ChEMBL document CHEMBL1759978", "about": "“Synthesis and biological evaluation of fatty acyl ester derivatives of 2',3'-didehydro-2',3'-dideoxythymidine” (Bioorg Med Chem Lett, 2011)", "key": {"[1]": {"test_system": "CCRF-CEM", "assay": "Cellular uptake in human CCRF-CEM cells at 10 uM after 1 to 8 hrs by flow cytometry", "format": "ADME, cell-based", "outline": "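CCRF-CEM T lymphoblastoid cells grown to 70% confluency, then exposed to 10 of the fluorescein-tagged conjugates for 1, 2, 4 and 8 h, with DMSO and free 5(6)-carboxyfluorescein as controls. Uptake was read by flow cytometry in the FITC channel as the mean fluorescence of 10,000 cells, in triplicate.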"}, "[2]": {"test_system": "CCRF-CEM", "assay": "Cellular uptake in human CCRF-CEM cells at 10 uM after 1 hr by real time fluorescence microscopy", "format": "ADME, cell-based", "outline": "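Live CCRF-CEM cells were incubated 1 h with 10 of the fluorescein-labelled conjugates, with DMSO and free 5(6)-carboxyfluorescein as controls, then imaged by fluorescence light microscopy.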"}, "[3]": {"test_system": "Human immunodeficiency virus 1", "assay": "Antiviral activity against Human immunodeficiency virus 1 infected in human CEM-SS cells assessed as inhibition of viral replication", "format": "functional, organism-based", "conditions": "Human immunodeficiency virus 1, CEM-SS"}, "[4]": {"test_system": "HeLa", "assay": "Cytotoxicity against human HeLa P4/R5 cells by MTS assay", "format": "cell-based", "conditions": "read-out: EC50 (the source's name)"}, "[5]": {"test_system": "Human immunodeficiency virus 1", "assay": "Antiviral activity against Human immunodeficiency virus 1 3B by MAGI assay", "format": "functional, organism-based"}, "[6]": {"test_system": "Human immunodeficiency virus 1", "assay": "Antiviral activity against Human immunodeficiency virus 1 BAL by MAGI assay", "format": "functional, organism-based"}, "[7]": {"test_system": "Human immunodeficiency virus 1", "assay": "Antiviral activity against Human immunodeficiency virus 1 3B infected in human SupT1 cells by cell-associated transmission assay", "format": "functional, organism-based", "conditions": "SUP-T1"}, "[8]": {"species": "Homo sapiens", "assay": "Spermicidal activity against human sperm assessed as immobolizing sperm treated for 10 mins by microscopy relative to control", "format": "functional"}, "[9]": {"species": "Homo sapiens", "assay": "Spermicidal activity against human sperm assessed as sperm tail response at 1 mg/ml for 10 mins by microscopy relative to control", "format": "functional"}, "[10]": {"test_system": "CCRF-CEM", "assay": "Cellular uptake in human CCRF-CEM cells at 10 uM after 1 to 8 hrs measured after 5 mins trypsin wash off by flow cytometry relative to control", "format": "ADME, cell-based"}}, "note": "Active and inactive are the calls of the source. No cut-off for these calls is given here.", "data": [{"smiles": "Cc1cn([C@H]2C=C[C@@H](COC(=O)CCNC(=O)c3ccc(-c4c5ccc(=O)cc-5oc5cc(O)ccc45)c(C(=O)O)c3)O2)c(=O)[nH]c1=O", "values": [{"measurement": "Drug uptake", "setting": "[1]", "result": "Not Active"}, {"measurement": "Drug uptake", "setting": "[2]", "result": "Not Active"}]}, {"smiles": "CCSCCCCCCCCCCCC(=O)O", "values": [{"measurement": "EC50", "setting": "[3]", "result": 9.4, "unit": "µM"}]}, {"smiles": "Cc1cn([C@H]2C=C[C@@H](COC(=O)CCCCCCCCCCCBr)O2)c(=O)[nH]c1=O", "values": [{"measurement": "CC50", "setting": "[4]", "result": "> 200", "unit": "µM"}, {"measurement": "EC50", "setting": "[5]", "result": 14.9, "unit": "µM"}, {"measurement": "EC50", "setting": "[6]", "result": 2.3, "unit": "µM"}, {"measurement": "EC50", "setting": "[7]", "result": "> 206", "unit": "µM"}]}, {"smiles": "CCSCCCCCCCCCCCC(=O)OC[C@@H]1C=C[C@H](n2cc(C)c(=O)[nH]c2=O)O1", "values": [{"measurement": "CC50", "setting": "[4]", "result": "> 200", "unit": "µM"}, {"measurement": "EC50", "setting": "[5]", "result": 14.4, "unit": "µM"}, {"measurement": "EC50", "setting": "[6]", "result": 5.8, "unit": "µM"}, {"measurement": "EC50", "setting": "[7]", "result": 46.5, "unit": "µM"}, {"measurement": "Activity", "setting": "[8]", "result": "inactive"}, {"measurement": "Activity", "setting": "[9]", "result": "inactive"}]}, {"smiles": "Cc1cn([C@H]2C=C[C@@H](COC(=O)CCCCCCCCCCCNC(=O)c3ccc(-c4c5ccc(=O)cc-5oc5cc(O)ccc45)c(C(=O)O)c3)O2)c(=O)[nH]c1=O", "values": [{"measurement": "Drug uptake", "setting": "[1]", "result": "Active"}, {"measurement": "Drug uptake", "setting": "[10]", "result": "Active"}, {"measurement": "Drug uptake", "setting": "[2]", "result": "Active"}]}, {"smiles": "CCCCCCCCCCCCCC(=O)OC[C@@H]1C=C[C@H](n2cc(C)c(=O)[nH]c2=O)O1", "values": [{"measurement": "CC50", "setting": "[4]", "result": "> 200", "unit": "µM"}, {"measurement": "EC50", "setting": "[5]", "result": 78.3, "unit": "µM"}, {"measurement": "EC50", "setting": "[6]", "result": 12.4, "unit": "µM"}, {"measurement": "EC50", "setting": "[7]", "result": "> 230", "unit": "µM"}, {"measurement": "Activity", "setting": "[8]", "result": "inactive"}, {"measurement": "Activity", "setting": "[9]", "result": "inactive"}]}, {"smiles": "Cc1cn([C@H]2C=C[C@@H](COC(=O)CCCCCCCCCCCN=[N+]=[N-])O2)c(=O)[nH]c1=O", "values": [{"measurement": "CC50", "setting": "[4]", "result": "> 200", "unit": "µM"}, {"measurement": "EC50", "setting": "[5]", "result": 6.7, "unit": "µM"}, {"measurement": "EC50", "setting": "[6]", "result": 3.1, "unit": "µM"}, {"measurement": "EC50", "setting": "[7]", "result": 22.4, "unit": "µM"}, {"measurement": "Activity", "setting": "[8]", "result": "inactive"}, {"measurement": "Activity", "setting": "[9]", "result": "inactive"}]}, {"smiles": "Cc1cn([C@H]2C=C[C@@H](CO)O2)c(=O)[nH]c1=O", "note": "[STAVUDINE]", "values": [{"measurement": "EC50", "setting": "[5]", "result": 26.8, "unit": "µM"}, {"measurement": "EC50", "setting": "[6]", "result": 28.1, "unit": "µM"}, {"measurement": "EC50", "setting": "[7]", "result": 136, "unit": "µM"}]}, {"smiles": "O=C(O)c1ccc2c(c1)C1(OC2=O)c2ccc(O)cc2Oc2cc(O)ccc21", "values": [{"measurement": "Drug uptake", "setting": "[2]", "result": "Not Active"}]}]}
